According to article PMC5973995 (Clinical Pharmacokinetics, 2017):
Where two headings read alike, the source gives them in different places.

Tests used:
[1] = type: in vivo, human; settings: for AUC(0-inf) / AUC(0-t) / Cmax / Tmax / Vd/F / half-life: both, human, plasma, po; for CL/F: healthy subjects, mean (% CV)
In short: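 Healthy subjects given a single oral dose; plasma parameters derived by non-compartmental analysis of pooled phase I data. Reported as mean and % coefficient of variation, except Tmax as median (minimum–maximum). AUC taken both to infinity and to the last quantifiable concentration. CL/F is total clearance, and Vz/F is the terminal-phase apparent volume after extravascular dosing.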

[2] = Effect of sex, age and race/ethnicity on pharmacokinetics; type: in vivo, human
[3] = molecular target: CYP2E1 (Homo sapiens, UniProt P05181); test: In-vitro CYP inhibition in pooled human liver microsomes; type: in vitro ADME; settings: data on file
Chain of CYP2E1 (P05181 whole entry): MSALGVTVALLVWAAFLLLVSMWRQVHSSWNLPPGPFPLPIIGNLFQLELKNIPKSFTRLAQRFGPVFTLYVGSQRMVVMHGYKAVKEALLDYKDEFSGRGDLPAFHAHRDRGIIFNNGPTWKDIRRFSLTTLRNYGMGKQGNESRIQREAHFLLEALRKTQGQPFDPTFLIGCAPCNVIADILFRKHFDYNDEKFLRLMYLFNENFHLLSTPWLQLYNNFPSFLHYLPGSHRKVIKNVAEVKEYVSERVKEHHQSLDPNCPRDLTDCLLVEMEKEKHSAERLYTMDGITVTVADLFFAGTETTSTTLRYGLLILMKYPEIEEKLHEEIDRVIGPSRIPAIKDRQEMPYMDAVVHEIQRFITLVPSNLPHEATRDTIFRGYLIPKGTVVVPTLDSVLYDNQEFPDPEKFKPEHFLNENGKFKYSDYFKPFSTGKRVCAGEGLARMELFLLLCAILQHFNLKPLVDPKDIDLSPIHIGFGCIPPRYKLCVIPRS

[4] = test system: CYP3A4/5; test: as above; type: in vitro ADME; settings: data on file
[5] = molecular target: T1, CYP2C8 (Homo sapiens, UniProt P10632); test: as above; type: in vitro ADME
T1 sequence (P10632 1-490): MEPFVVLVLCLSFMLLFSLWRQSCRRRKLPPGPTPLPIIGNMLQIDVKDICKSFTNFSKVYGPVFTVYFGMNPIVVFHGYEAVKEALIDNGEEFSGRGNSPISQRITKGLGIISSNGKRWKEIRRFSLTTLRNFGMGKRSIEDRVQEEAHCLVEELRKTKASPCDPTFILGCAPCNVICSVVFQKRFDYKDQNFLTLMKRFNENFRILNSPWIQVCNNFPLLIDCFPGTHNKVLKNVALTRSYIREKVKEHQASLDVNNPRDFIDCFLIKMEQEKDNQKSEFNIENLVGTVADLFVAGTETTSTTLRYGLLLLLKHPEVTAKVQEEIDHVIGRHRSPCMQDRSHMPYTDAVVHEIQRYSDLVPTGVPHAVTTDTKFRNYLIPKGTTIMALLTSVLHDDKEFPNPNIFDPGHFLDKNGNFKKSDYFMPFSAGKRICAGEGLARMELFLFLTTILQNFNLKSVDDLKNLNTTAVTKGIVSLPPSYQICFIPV

[6] = Tolerability / adverse events in phase I studies; type: in vivo, human; settings: phase I data grouped by CYP2D6-predicted phenotypes
[7] = once-daily dosing; cited from earlier work
[8] = cited from earlier work
[9] = cited from earlier work; remark: listed apart in the source
[10] = cited from earlier work; remark: listed apart in the source
[11] = test system: P-glycoprotein (Pgp) transporter; settings: cited from earlier work
[12] = test system: SERT; settings: Japanese and white male individuals, cited from earlier work
[13] = cited from earlier work; remark: listed apart in the source
[14] = cited from earlier work; remark: listed apart in the source
[15] = test system: 5-HT1A receptor; settings: in vitro; cited from earlier work
[16] = test system: 5-HT3 receptor; settings: in vitro; cited from earlier work
[17] = test system: 5-HT7 receptor; settings: in vitro; cited from earlier work
[18] = test system: 5-HT1D receptor; settings: in vitro; cited from earlier work
[19] = test system: 5-HT1B receptor; settings: in vitro; cited from earlier work
[20] = test system: 5-HT transporter (SERT); settings: in vitro; cited from earlier work
[21] = cited from earlier work; remark: listed apart in the source
[22] = multiple doses of 2.5, 5, and 20 mg, male, data on file
[23] = 10 mg daily for 14 days (Fig. 2)
[24] = single dose 10 mg, 65–85 vs 18–45 years
[25] = single dose, 24 male vs 24 female
[26] = mild-to-moderate hepatic impairment, single dose 10 mg (Fig. 2)
[27] = severe hepatic impairment, single dose 5 mg

**Q.** Which “time to reach maximum observed plasma concentration” value ([1]; after single or multiple dosing (Tables 1, 2)) does the source give for `Br.Cc1ccc(Sc2ccccc2N2CCNCC2)c(C)c1` [vortioxetine, 1-[2-(2,4-dimethyl-phenylsulfanyl)-phenyl]-piperazine, hydrobromide] here?
**A.** 7 to 11 h

**Q.** What about the AUC(0-inf) ([1]; 5 mg) of the same molecule?
**A.** 188 ng·h/mL

**Q.** And the AUC(0-t) ([1]; 5 mg)?
**A.** 157 ng·h/mL

**Q.** What about the Cmax ([1]; 5 mg) of the same molecule?
**A.** 1.87 ng/mL

**Q.** What about the Tmax ([1]; 5 mg) of the same molecule?
**A.** 11 h

**Q.** And the Vd/F ([1]; 5 mg)?
**A.** 2740 L

**Q.** And the half-life ([1]; 5 mg)?
**A.** 69.4 h

**Q.** And the AUC(0-inf) ([1]; 10 mg)?
**A.** 273 ng·h/mL

**Q.** And the AUC(0-t) ([1]; 10 mg)?
**A.** 255 ng·h/mL

**Q.** And the Cmax ([1]; 10 mg)?
**A.** 4.6 ng/mL

**Q.** And the Tmax ([1]; 10 mg)?
**A.** 8 h

**Q.** And the Vd/F ([1]; 10 mg)?
**A.** 2770 L

**Q.** What about the half-life ([1]; 10 mg) of the same molecule?
**A.** 60.6 h

**Q.** And the AUC(0-inf) ([1]; 20 mg)?
**A.** 646 ng·h/mL

**Q.** And the AUC(0-t) ([1]; 20 mg)?
**A.** 561 ng·h/mL

**Q.** And the Cmax ([1]; 20 mg)?
**A.** 8.11 ng/mL

**Q.** And the Tmax ([1]; 20 mg)?
**A.** 10 h

**Q.** And the Vd/F ([1]; 20 mg)?
**A.** 3290 L

**Q.** What about the half-life ([1]; 20 mg) of the same molecule?
**A.** 64.3 h

**Q.** And the “estimated total clearance (CL/F)” value ([1]; oral, single or multiple doses (Tables 1, 2))?
**A.** 30 to 41 L/h

**Q.** What about the CL/F ([1]; single oral dose 5 mg) of the same molecule?
**A.** 29.62 (35) L/h

**Q.** And the CL/F ([1]; single oral dose 10 mg)?
**A.** 40.52 (40) L/h

**Q.** And the CL/F ([1]; single oral dose 20 mg)?
**A.** 41.47 (60) L/h

**Q.** And the “AUC(0–24) higher in elderly than young subjects” value ([2]; multiple 10-mg doses (Fig. 2))?
**A.** 27%

**Q.** What about the “C max higher in elderly than young subjects” value ([2]; multiple 10-mg doses (Fig. 2)) of the same molecule?
**A.** 23%

**Q.** What about the “AUC(0–24) higher in female than male subjects” value ([2]; multiple doses (Fig. 2)) of the same molecule?
**A.** 27%

**Q.** And the “C max higher in female than male subjects” value ([2]; multiple doses (Fig. 2))?
**A.** 24%

**Q.** And the “AUC(0–24) higher in Japanese than white participants” value [2, 22]?
**A.** 8%

**Q.** And the “C max higher in Japanese than white participants” value [2, 22]?
**A.** 9%

**Q.** And the “inhibitory in-vitro effect on CYP2E1” value [3]?
**A.** no inhibitory in-vitro effect

**Q.** What about the “inhibitory in-vitro effect on CYP3A4/5” value [4] of the same molecule?
**A.** no inhibitory in-vitro effect

**Q.** And the “ratio of maximum plasma concentration of inhibitor (I) and Ki” value ([5]; CYP2C8, much smaller than)?
**A.** smaller than 0.1

**Q.** And the “inhibitory effect on CYP2C8” value ([5]; pooled human liver microsomes, CYP isozyme-specific probe substrates, data on file)?
**A.** inhibitory effect

**Q.** And the “overall incidence of adverse events, CYP2D6 PMs vs non-PMs” value [6]?
**A.** no clinically relevant differences

**Q.** What about the “time to steady-state plasma concentrations” value [7] of the same molecule?
**A.** ≤ 2 weeks

**Q.** And the “effect of food (high-fat meal) on PK parameters” value ([8]; fed vs fasting)?
**A.** No food effect

**Q.** And the “90% CIs for AUC(0–t) or AUC(0–inf) and C max ratios (fed to fasting)” value ([8]; high-fat meal, within bioequivalence range)?
**A.** 80–125%

**Q.** What about the “AUC(0–24) higher in black than white volunteers” value [9, 23] of the same molecule?
**A.** 25%

**Q.** What about the “C max higher in black than white volunteers” value [9, 23] of the same molecule?
**A.** 33%

**Q.** What about the “AUC(0–t) higher in elderly than young subjects” value [9, 24] of the same molecule?
**A.** 4%

**Q.** And the “C max lower in elderly than young subjects” value [9, 24]?
**A.** 11%

**Q.** What about the “AUC(0–t) higher in female than male subjects” value [9, 25] of the same molecule?
**A.** 18%

**Q.** And the “C max higher in female than male subjects” value [9, 25]?
**A.** 16%

**Q.** And the “fraction of unbound parent drug, hepatically impaired vs healthy” value [10]?
**A.** no differences

**Q.** What about the “AUC(0–t) lower than healthy cohorts” value [10, 26] of the same molecule?
**A.** up to 9%

**Q.** And the “C max lower than healthy cohorts” value [10, 26]?
**A.** up to 16%

**Q.** What about the “AUC(0–t) higher than healthy controls” value [10, 27] of the same molecule?
**A.** 10%

**Q.** And the “C max lower than healthy controls” value [10, 27]?
**A.** 24%

**Q.** And the “I/half maximal inhibitory concentration (Pgp efflux)” value [11]?
**A.** smaller than 0.1

**Q.** And the “Pgp substrate in vitro” value ([11]; in vitro)?
**A.** poor substrate

**Q.** And the “inhibition of Pgp transport in vitro” value ([11]; in vitro)?
**A.** weak inhibitor

**Q.** What about the SERT occupancy ([12]; 5-mg dose) of the same molecule?
**A.** approximately 50%

**Q.** And the SERT occupancy ([12]; 10-mg dose)?
**A.** ~65%

**Q.** And the SERT occupancy ([12]; 20-mg dose)?
**A.** above 80%

**Q.** What about the “effect on neuropsychologic tests of cognitive domains with diazepam” value ([13]; co-administration with diazepam) of the same molecule?
**A.** did not have a statistically significant effect

**Q.** And the “effect on mental and motor impairment effects of alcohol” value ([13]; computerized neuropsychologic tests)?
**A.** did not increase

**Q.** What about the “arachidonic acid-, adenosine diphosphate-, or collagen-induced platelet aggregation” value ([14]; vortioxetine 10 mg added to aspirin 150 mg) of the same molecule?
**A.** did not change

**Q.** What about the “International Normalized Ratio or prothrombin times between groups” value ([14]; vortioxetine 10 mg with stable warfarin doses (1–10 mg), day 14) of the same molecule?
**A.** no difference

**Q.** What about the “action at 5-HT1A receptor” value [15] of the same molecule?
**A.** agonist

**Q.** And the “action at 5-HT3 receptor” value [16]?
**A.** antagonist

**Q.** What about the “action at 5-HT7 receptor” value [17] of the same molecule?
**A.** antagonist

**Q.** And the “action at 5-HT1D receptor” value [18]?
**A.** antagonist

**Q.** What about the “action at 5-HT1B receptor” value [19] of the same molecule?
**A.** partial agonist

**Q.** What about the “action at 5-HT transporter (SERT)” value [20] of the same molecule?
**A.** inhibitor

**Q.** What about the “tolerability regardless of degree of renal or hepatic impairment” value [21] of the same molecule?
**A.** well tolerated

**Q.** And the tolerability of combination ([21]; rifampin 600 mg daily with vortioxetine 20 mg)?
**A.** well tolerated
